Bioassay records (PubChem)
CHOP inhibitor – blocks CHOP induction under ER stress; CHO-K1 CHOP-promoter luciferase, tunicamycin-induced, 15-18 h; inhibition, % at 10 µM; 3.8% of 220,000 active; AID 2732;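 active = compounds that reduced the stress-induced luciferase reporter signal by more than about 70% of percent inhibition, limit read from the data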;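 note: 0% = tunicamycin plus vehicle and 100% = wells without tunicamycin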
Dynein transport – dynein cargo transport inhibition; 0.47% of 220,000 active; z-score, hits read low; 3617.4 mouse cells, GR-EGFP nuclear translocation imaging; test concentration mostly 20 µM; stimulated with dexamethasone, 1 µM; active compounds read low;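 active = plate z-score of nuclear minus cytoplasmic receptor signal below a set negative limit, without overly bright fluorescence or cell loss, cut at about -3.5 in these data, passing the limit was not always enough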;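 note: z-score of nuclear minus cytoplasmic ring GR-EGFP intensity difference per well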
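Buffer or medium: tetracycline-free induction medium containing charcoal-stripped FBS / Reagent: dexamethasone agonist, 1.0 µM final, for 30 min / Technique: automated 10x imaging of fixed Hoechst-stained cells / Times: induction 48 h, compound 1 h, agonist 30 min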
T cruzi inh – blocks replication of Trypanosoma cruzi; 1.4% of 300,000 active; T. cruzi beta-gal in NIH3T3, luminescence, 90 h; inhibition, % (concentration not given with the values);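 active = mean inhibition across valid replicates above about 55%, limit read from the data; inconclusive = mean below that limit but half or more replicates reach it; inactive = mean below it, under half of replicates reach it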;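 note: signal also drops with host cell toxicity which is not excluded here; 0% = plate median of DMSO wells and 100% = zero luminescence signal; higher percent means less beta-gal luminescence so fewer parasites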
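Test system: β-gal T. cruzi (Tulahuen C4) inside NIH/3T3 cells / Quantity: 5,000 cells/well / Measured by: luminescence from GalScreen with 0.05% NP40, read after 60 min / Medium: DMEM plus 2% FBS / Measure: parasite load inhibition, % / Reagent: Tulahuen C4 trypomastigotes, 5000/well / Schedule: co-culture of at least 90 h after 3 h attachment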
CHOP UPR activ – activators of apoptotic arm of unfolded protein response (CHOP); 0.34% of 330,000 active; AID 449763; activation, % at 10 µM; CHO-CHOP luciferase reporter, UPR activation, luminescence; percent of tunicamycin response over DMSO baseline;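 active = at 10 µM dose, activation of 40% or more, normalized to positive control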;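 note: 100% = tunicamycin at 10 µg/mL and 0% = DMSO alone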
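Test system: CHO CHOP reporter cells. Input: 500 CHO-CHOP cells per well. Medium: F12 with 10% FBS. Technique: luciferase luminescence. Measure: percent activation relative to tunicamycin control. Dosing: 10 µM compound, 0.5% DMSO. Timing: 16-18 h cell attachment, then 6 h compound exposure, 37 °C.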
L major viab – inhibitors of Leishmania major promastigote growth; Leishmania major promastigotes, resazurin fluorescence viability; inhibition, % at 10 µM; 9% of 200,000 active; in the data active = inhibition above about 50%;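 note: promastigotes grown with compound for 44 hours at 28 °C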
UPR XBP1 act – activators of adaptive arm of unfolded protein response (XBP1). CHO-XBP1 luciferase reporter, IRE1-XBP1 UPR activation, luminescence; percent of tunicamycin response, DMSO as zero. AID 463104. activation, % at 20 µM. 0.33% of 330,000 active;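 active = versus positive control, 20 µM dose yields 30% or more activation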;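 note: 100% = tunicamycin at 10 µg/mL and 0% = DMSO only wells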
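Material: CHO cell line with stable XBP1 luciferase reporter; schedule: 16-18 h cell attachment at 37 °C, then 6 h compound exposure; signal: glow luminescence from Steady-Glo reagent; medium: serum-containing F12 medium, 10% FBS; benchmarks: tunicamycin 10 µg/mL and vehicle-only wells; read-out: percent activation relative to tunicamycin reference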
CHOP confirm – confirmation of CHOP induction inhibitors; shares compounds with CHOP inhibitor; CHO-CHOP promoter luciferase reporter, tunicamycin-induced, luminescence; inhibition, % at 10 µM; 45% of 2,100 active; AID 504437;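 active = mean of three repeat readings of reporter signal inhibition above a set limit, cut at about 70% in these data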;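 note: 0% = tunicamycin plus vehicle and 100% = wells lacking tunicamycin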
UPR CHOP confirm – confirmation of apoptotic unfolded protein response (CHOP) activators; 64% of 1,000 active; shares compounds with CHOP UPR activ; activation, % at 10 µM; CHO-CHOP cells, CHOP-luciferase reporter luminescence; percent of tunicamycin response, DMSO as zero; AID 463112; in the data active = activation above about 33%;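 note: 0% = DMSO wells and 100% = tunicamycin 10 µg/mL wells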
Starred values were filed as active, the others as inactive; ? = inconclusive; nt = no result shown. The full list was thinned out, with hits kept by preference.

SMILES	CHOP inhibitor	Dynein transport	T cruzi inh	CHOP UPR activ	L major viab	UPR XBP1 act	CHOP confirm	UPR CHOP confirm
COC(=O)c1ccccc1S(=O)(=O)NNC(=O)c1nn(C)c(=O)c2ccccc12	nt	nt	nt	-1.6	nt	-2.7	nt	nt
O=C(N/N=C/c1ccc(-c2cccc(C(F)(F)F)c2)o1)c1ccccc1Br	42.1	0.0503	18.3	0.4	9.2	-2.4	nt	nt
Cc1ccc(Oc2c(C(N)=O)cc([N+](=O)[O-])cc2[N+](=O)[O-])cc1	108.0*	-3.47	4.4	64.0*	17.1	-6.5	-16.3	25.4
Cc1cccc(N/C(N)=N/c2nc(C)c(Cc3ccccc3)c(=O)[nH]2)c1	101.1*	0.368	nt	9.4	0.5	13.9	12.8	nt
COc1ccc(Cl)cc1NC(=O)CN(C)C(=O)c1ccc(-n2cncn2)cc1	nt	nt	nt	-0.3	nt	-3.6	nt	nt
COc1ccccc1-c1cc(C(F)(F)F)nc(S(=O)(=O)CCCC(=O)NCc2ccc(F)cc2)n1	100.5*	0.31	-37.4	124.4*	3.5	-1.5	-94.8	271.4*
O=C(NCCCNC(=O)c1cnccn1)c1ccc(Br)cc1	nt	nt	6.4	-2.0	nt	-1.7	nt	nt
CCCc1cc(C(=O)Nc2cc(Br)ccc2O)no1	nt	-0.904	-7.8	4.9	-16.2	9.8	-10.3	nt
COc1ccc(-c2csc(NC(=O)CSCc3c(C)noc3C)n2)c(OC)c1	nt	nt	11.8	3.1	nt	-4.5	nt	nt
FC(F)Sc1ccc(NC(=S)NCC2CCCCC2)cc1	106.0*	-1.23	23.1	3.8	23.2	5.8	15.3	nt
CCOC(=O)c1c(C(C)(C)C)oc2ccc(O)cc12	103.9*	0.124	nt	-0.2	100.2*	0.9	106.4*	nt
O=C1C=CC(=O)C(C2=C3C(=O)N(CCc4ccccc4)CC(=O)N3CCC2)=C1	105.4*	-3.29	?	131.2*	-6.3	-2.8	-229.7	49.4*
O/N=C/c1ccccc1Oc1ccccc1	18.4	-0.112	3.3	-2.2	-5.6	-0.8	nt	nt
Cc1ccc(CSCC(=O)Nc2ccc(N3CCOCC3)cc2N2CCOCC2)cc1	nt	nt	2.9	-3.4	nt	-1.7	nt	nt
CCOC(=O)N1CCN(CCC(=O)Nc2cccc(C)c2)CC1	nt	nt	-18.5	-1.2	nt	-2.3	nt	nt
CC1(C)C(C=C(Cl)Cl)C1C(=O)Nc1ccc([N+](=O)[O-])cc1 (stereo unspecified)	104.3*	0.209	nt	nt	87.8*	nt	58.4	nt
NS(=O)(=O)c1ccc(NC(=O)COC(=O)Cn2cnc3ccccc3c2=O)cc1	nt	nt	nt	-0.4	nt	-0.5	nt	nt
Cc1ccc(C(=O)c2c(C)oc3c2C(=O)C(=O)c2ccccc2-3)cc1	115.2*	-1.75	?	64.5*	100.4*	-7.0	50.3	0.3
Oc1ccccc1-c1cc(-c2ccco2)[nH]n1	25.3	-1.25	-4.1	9.7	1.4	6.3	nt	nt
Cc1ccc(N=Cc2cc3c(cc2O)OC(N)=C(C#N)C3c2ccccc2)cc1 (stereo unspecified)	99.3*	-0.549	6.5	5.4	2.4	-3.5	81.7*	nt
CCOc1ccc(OCCC(=O)OCC(=O)NCc2ccccc2)cc1	nt	nt	-15.6	-0.9	nt	-3.2	nt	nt
C=CCOC(=O)C1=C(C)NC(SCC(=O)Nc2nccs2)=C(C#N)C1c1ccc(Cl)cc1 (stereo unspecified)	105.8*	0.115	51.4	0.7	37.7	4.0	132.4*	nt
CCOc1ccc(C(=O)NCC(=O)N2CCC3(CC2)NCCc2[nH]cnc23)cc1	nt	nt	-16.8	0.0	nt	-4.9	nt	nt
CC(C)CCNC(=O)NC(=O)COC(=O)CNC(=O)C1CCCCC1	-2.3	-0.679	-15.3	-1.9	-1.3	-2.0	nt	nt
CC1(C)CC(=O)C(=Cc2cn(-c3ccccc3)nc2-c2ccc(Cl)cc2)C(=O)C1	104.7*	-0.838	-0.5	288.2*	68.7*	26.7	68.3	220.6*
SMILES	CHOP inhibitor	Dynein transport	T cruzi inh	CHOP UPR activ	L major viab	UPR XBP1 act	CHOP confirm	UPR CHOP confirm
Cc1ccc(Cn2c(SCC(=O)NCc3ccco3)nc3ccsc3c2=O)cc1	33.0	-0.826	28.5	5.1	0.3	-0.9	nt	nt
Cc1cc(C)cc(N2C(=O)CC(Sc3nnnn3-c3ccccc3)C2=O)c1 (stereo unspecified)	101.7*	-2.21	2.8	55.7*	-3.5	-5.0	62.6	27.6
C/C(=N\Nc1ccccn1)c1ccc2c(c1)OCO2	-11.0	1.61	11.0	2.6	24.4	-2.1	nt	nt
CC12CCC(=O)N1C(C(=O)Nc1nc(-c3cc(F)ccc3F)cs1)CS2 (stereo unspecified)	nt	nt	6.4	2.4	nt	1.6	nt	nt
Cc1cc(C(=O)N/N=C/c2ccc(-c3cccc(Cl)c3Cl)o2)n[nH]1	101.1*	-0.443	19.7	2.3	3.1	5.8	73.3*	nt
Cc1cccc(NC(=O)CN2C(=O)/C(=C3\SC(=S)N(CC4CCCO4)C3=O)c3ccccc32)c1 (stereo unspecified)	nt	nt	-0.7	2.0	nt	3.3	nt	nt
O=C(/C=C/c1ccc(-c2ccccc2)o1)c1ccccc1	97.6*	-0.592	6.0	92.9*	45.9	15.7	-27.4	6.7
Cc1ccc(Sc2nc(-c3ccccc3)nnc2C(F)(F)F)cc1	107.3*	nt	28.7	40.3*	11.8	-10.1	-50.3	119.6*
Cc1nc(SCC(=O)Nc2ccccc2)c2oc3ccccc3c2n1	96.4*	-0.103	5.7	-4.0	27.8	13.7	32.3	nt
CC1=NOC(=O)/C1=C\c1ccc(-c2cccc(Cl)c2)o1	101.9*	-0.416	-21.9	115.4*	97.3*	6.8	-52.1	189.8*
CC(=O)c1ccc(N2C(=O)CC(N3CCN(S(=O)(=O)c4cc(C)ccc4C)CC3)C2=O)cc1 (stereo unspecified)	nt	nt	nt	-1.4	nt	-1.1	nt	nt
CC(NC(=O)/C(C#N)=C/c1ccc(Cl)c([N+](=O)[O-])c1)c1ccccc1 (stereo unspecified)	105.3*	1.37	32.3	63.4*	100.4*	-7.6	94.0*	-9.9
O=C(COc1ccccc1)NC1CCCCC1	6.4	0.0559	-9.9	-2.8	-4.5	0.8	nt	nt
Cc1cnc(C(=O)OC(C(=O)c2c[nH]c3ccccc23)c2ccccc2)cn1 (stereo unspecified)	nt	nt	-14.1	-1.8	nt	1.3	nt	nt
O=C1C(C2=NC(c3ccccn3)C3C(=O)N(c4ccc(OC(F)(F)F)cc4)C(=O)C23)=C(O)c2ccccc21 (stereo unspecified)	104.8*	-0.488	-4.2	41.7*	nt	16.9	117.4*	8.9
